Laboratory results: ChEMBL document CHEMBL3739416, “Discovery of a marine-derived bis-indole alkaloid fascaplysin, as a new class of potent P-glycoprotein inducer and establishment of its structure-activity relationship” (Eur J Med Chem, 2016)
pIC50: −log10 of the molar value. Activity calls are given as the source filed them. The calls are words filed in the database; no cut-off is given here.

What was measured:
LS180 [1] = assay: Induction of P-glycoprotein in human LS180 cells assessed as accumulation of intracellular rhodamine-123 at 1 uM after 48 hrs by fluorescence assay relative to control; format: cell-based
Method in brief: (§1)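 LS-180 colorectal cells, seeded at 2 × 10⁴ per well, were grown 24 h and then exposed to compound for 48 h, with 0.1% final DMSO. Rifampicin at 10 µM served as the reference inducer. Cells were held in HANKS buffer for 40 min, then loaded with Rh123 for 90 min and washed four times in cold PBS. Lysis was 1 h in 0.1% Triton X-100/0.2 N NaOH. Read-out was intracellular Rh123 per total protein, expressed as % of untreated control. Values are the mean ± SD of three experiments.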

[2] = Cytotoxicity against human LS180 cells assessed as cell viability at 10 uM after 48 hrs by MTT assay relative to control; format: cell-based; conditions: read-out: Activity
Method in brief: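 LS-180 cells were seeded at 1 × 10⁴ per well, allowed 24 h, then treated with compound. MTT dye was added 4 h before the end. Formazan was dissolved in DMSO and absorbance read at 570 nm. Viability was expressed relative to the untreated control, taken as 100%.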

[3] = Thermodynamic aqueous solubility of the compound in stimulated gastric fluid; format: ADME; conditions: simulated gastric fluid; read-out: Therm_solubility
LS180 [4] = assay: Induction of P-glycoprotein expression in human LS180 cells at 1 uM by Western blot analysis relative to control; format: cell-based
[5] = Thermodynamic aqueous solubility of the compound in water; format: physicochemical; conditions: read-out: Therm_solubility
LS180 [6] = assay: Induction of P-glycoprotein in human LS180 cells assessed as accumulation of intracellular rhodamine-123 at 250 nM after 48 hrs by fluorescence assay relative to control; format: cell-based; method in brief: as §1
LS180 [7] = assay: Induction of P-glycoprotein in human LS180 cells assessed as accumulation of intracellular rhodamine-123 at 500 nM after 48 hrs by fluorescence assay relative to control; format: cell-based; method in brief: as §1
[8] = Thermodynamic aqueous solubility of the compound in stimulated intestinal fluid; format: ADME; conditions: simulated intestinal fluid; read-out: Therm_solubility
LS180 [9] = assay: Induction of P-glycoprotein in human LS180 cells assessed as accumulation of intracellular rhodamine-123 at 125 nM after 48 hrs by fluorescence assay relative to control; format: cell-based; method in brief: as §1
[10] = Thermodynamic aqueous solubility of the compound in phosphate buffer saline; format: physicochemical; conditions: read-out: Therm_solubility
LS180 [11] = assay: Induction of P-glycoprotein in human LS180 cells assessed as accumulation of intracellular rhodamine-123 at 62.5 nM after 48 hrs by fluorescence assay relative to control; format: cell-based; method in brief: as §1
LS180 [12] = assay: Induction of P-glycoprotein in human LS180 cells assessed as accumulation of intracellular rhodamine-123 at 5 uM after 48 hrs by fluorescence assay; format: cell-based; method in brief: as §1
LS180 [13] = assay: Induction of P-glycoprotein in human LS180 cells assessed as accumulation of intracellular rhodamine-123 at 10 uM after 48 hrs by fluorescence assay relative to control; format: cell-based; method in brief: as §1
[14] = Cytotoxicity against HGF cells assessed as cell viability after 48 hrs by MTT assay; format: cell-based; conditions: Homo sapiens
Method in brief: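 Normal human gingival fibroblasts grown in MEM with 1% non-essential amino acids, 10% FCS, penicillin G and streptomycin at 37 °C, 5% CO2. Seeded at 1 × 10⁴ cells/well for 24 h, then compound-treated. MTT added 4 h before the end, formazan dissolved in DMSO, absorbance read at 570 nm. Viability expressed relative to untreated control set as 100%.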

Compound | Activity (LS180 [1]) [%] | viability at 48 h, 10 µM [2] [%] | Activity (LS180 [12]) | further results
C[n+]1ccc2c([nH]c3ccccc32)c1C(=O)c1ccc(C(F)(F)F)cc1 | 78.5 | 75.7 |  | 
O=C(c1ccc(C(F)(F)F)cc1)c1nccc2c1[nH]c1ccccc12 | 107 | 106 |  | 
O=C(c1ccccc1F)c1nccc2c1[nH]c1ccccc12 | 101 | 98.4 |  | 
O=C1c2cc(F)c(F)cc2-[n+]2ccc3c([nH]c4ccccc43)c21.[Cl-] | 49.6 | 63.5 |  | solubility thermodynamic [3]: 80 µg/mL; fold change (FC) (LS180 [4]): 4; solubility thermodynamic [5]: > 1500 µg/mL; Activity (LS180 [6]): 35.3%; Activity (LS180 [7]): 30.6%; solubility thermodynamic [8]: < 5 µg/mL; Activity (LS180 [9]): 33.8%; solubility thermodynamic [10]: 80 µg/mL; Activity (LS180 [11]): 35.5%
c1ccc2nc(CN3CCc4c([nH]c5ccccc45)C3)ccc2c1 |  |  | inactive | 
O=C(c1ccc(Cl)cc1Cl)c1nccc2c1[nH]c1ccccc12 | 97.3 | 98.8 |  | 
O=C(c1ccc(-c2cccc([N+](=O)[O-])c2)o1)N1CCc2c([nH]c3ccccc23)C1 |  |  | inactive | 
O=C1c2ccc(Cl)c(Cl)c2-[n+]2ccc3c([nH]c4ccccc43)c21 | 57.8 | 57.4 |  | 
O=C(c1c(F)cccc1Cl)c1nccc2c1[nH]c1ccccc12 | 89.6 | 60.1 |  | 
Clc1ccc(CN2CCc3c([nH]c4ccccc34)C2)s1 |  |  | inactive | 
O=C1c2c(Cl)cccc2-[n+]2ccc3c([nH]c4ccccc43)c21 | 59.2 | 63.4 |  | 
O=C(N1CCOCC1)N1CCc2c([nH]c3ccccc23)C1 |  |  | inactive | 
C[n+]1ccc2c([nH]c3ccccc32)c1C(=O)c1ccccc1Cl | 71.4 | 69.7 |  | 
C[n+]1ccc2c([nH]c3ccccc32)c1C(=O)c1c[nH]c2ccccc12 | 77.6 | 69.1 |  | 
O=C(c1ccc([N+](=O)[O-])s1)N1CCc2c([nH]c3ccccc23)C1 |  |  | inactive | 
O=C(c1ccc(-c2cc(C(F)(F)F)ccc2Cl)o1)N1CCc2c([nH]c3ccccc23)C1 |  |  | inactive | 
O=C(c1ccccc1Br)c1nccc2c1[nH]c1ccccc12 | 105 | 80.3 |  | 
Cc1ncsc1C(=O)N1CCc2c([nH]c3ccccc23)C1 |  |  | inactive | 
O=C(c1cc(F)c(Cl)cc1Cl)c1nccc2c1[nH]c1ccccc12 | 106 | 92.4 |  | 
c1ccc2c(CN3CCc4c([nH]c5ccccc45)C3)c3ccccc3cc2c1 |  |  | inactive | 
c1ccc2c3c([nH]c2c1)CN(Cc1ccncc1)CC3 |  |  | inactive | 
O=C(c1cnccn1)N1CCc2c([nH]c3ccccc23)C1 |  |  | inactive | 
O=C(c1ccc(Br)o1)N1CCc2c([nH]c3ccccc23)C1 |  |  | inactive | 
c1ccc2[nH]c(CN3CCc4c([nH]c5ccccc45)C3)nc2c1 |  |  | inactive | 
O=C(c1c[nH]c2ccccc12)c1nccc2c1[nH]c1ccccc12 | 99.4 | 78.7 |  | 

Compound | Activity (LS180 [1]) [%] | viability at 48 h, 10 µM [2] [%] | Activity (LS180 [12]) | further results
c1ccc2cc(CN3CCc4c([nH]c5ccccc45)C3)ccc2c1 |  |  | inactive | 
COc1ccc(C(=O)c2nccc3c2[nH]c2ccccc23)c(OC)c1 | 108 | 82.2 |  | 
O=C(c1cc2ccccc2o1)N1CCc2c([nH]c3ccccc23)C1 |  |  | inactive | 
O=C(c1ccc2ccccc2n1)N1CCc2c([nH]c3ccccc23)C1 |  |  | inactive | 
O=C(c1ccccc1)c1nccc2c1[nH]c1ccccc12 | 94.6 | 67.5 |  | 
O=C(c1ccccc1Cl)c1nccc2c1[nH]c1ccccc12 | 105 | 89.4 |  | 
C[n+]1ccc2c([nH]c3ccccc32)c1C(=O)c1ccccc1F | 79 | 69.8 |  | 
CO[C@H]1/C=C/O[C@@]2(C)Oc3c(C)c(O)c4c(O)c(c(/C=N/N5CCN(C)CC5)c(O)c4c3C2=O)NC(=O)/C(C)=C\C=C\[C@H](C)[C@H](O)[C@@H](C)[C@@H](O)[C@@H](C)[C@H](OC(C)=O)[C@@H]1C |  |  |  | Activity (LS180 [13]): 67.1%
O=C(c1ccc(-c2ccccc2)cc1)N1CCc2c([nH]c3ccccc23)C1 |  |  | inactive | 
CN1CCN(C(=O)N2CCc3c([nH]c4ccccc34)C2)CC1 |  |  | inactive | 
O=C1c2cc(Cl)ccc2-[n+]2ccc3c([nH]c4ccccc43)c21 | 58.7 | 67.9 |  | 
O=C(c1ccc(Cl)c(Cl)c1Cl)c1nccc2c1[nH]c1ccccc12 | 104 | 84.9 |  | 
C[n+]1ccc2c([nH]c3ccccc32)c1C(=O)c1ccccc1 | 75.2 | 77.5 |  | 
O=C1c2ccccc2-[n+]2ccc3c([nH]c4ccccc43)c21.[Cl-] [FASCAPLYSIN CHLORIDE] | 57.6 | 57.5 |  | solubility thermodynamic [3]: > 1500 µg/mL; solubility thermodynamic [5]: > 1500 µg/mL; Activity (LS180 [6]): 43.7%; Activity (LS180 [7]): 34.5%; solubility thermodynamic [8]: > 1500 µg/mL; Activity (LS180 [9]): 39.3%; solubility thermodynamic [10]: > 1500 µg/mL; Activity (LS180 [11]): 42.9%; pIC50 [14]: 5.40
C[n+]1ccc2c([nH]c3ccccc32)c1C(=O)c1ccccc1Br.[I-] | 70.1 | 69.1 |  | solubility thermodynamic [3]: 800 µg/mL; fold change (FC) (LS180 [4]): 8; solubility thermodynamic [5]: 800 µg/mL; Activity (LS180 [6]): 42.3%; Activity (LS180 [7]): 33.6%; solubility thermodynamic [8]: 800 µg/mL; Activity (LS180 [9]): 41.8%; solubility thermodynamic [10]: 800 µg/mL; Activity (LS180 [11]): 80%
Cc1noc(C)c1CN1CCc2c([nH]c3ccccc23)C1 |  |  | inactive | 
O=C(c1c[nH]c2ccccc12)N1CCc2c([nH]c3ccccc23)C1 |  |  | inactive | 
O=C(c1cc(F)c(F)cc1Cl)c1nccc2c1[nH]c1ccccc12 | 112 | 81.9 |  | 
O=[N+]([O-])c1ccc(CN2CCc3c([nH]c4ccccc34)C2)o1 |  |  | inactive | 
O=C1NCCN1C(=O)N1CCc2c([nH]c3ccccc23)C1 |  |  | inactive | 
O=C1c2ccc(Cl)cc2-[n+]2ccc3c([nH]c4ccccc43)c21 | 57.1 | 66.2 |  | 
O=C(c1cc(Cl)ccc1Cl)c1nccc2c1[nH]c1ccccc12 | 103 | 69.6 |  | 
O=C1c2cc(F)c(Cl)cc2-[n+]2ccc3c([nH]c4ccccc43)c21 | 55.5 | 36.8 |  | 
Cc1ccsc1C(=O)N1CCc2c([nH]c3ccccc23)C1 |  |  | inactive | 
